Sampled rows, rich in hits. Any-hit rate of the full collection: about 3.1%.
KCNQ1 inh: human KCNQ1 channel inhibition; P51787; CHO-K1 KCNQ1, FluxOR thallium flux fluorescence; stronger effect = higher value; B-score at 10 µM; 1.3% of 310,000 active; AID 2642;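 active = compounds whose thallium flux B-score, printed positive for inhibition, exceeds three library SD while starting fluorescence stays within three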;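 also: channel opened by potassium depolarization with thallium stimulus after 20 min compound exposure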
Target sequence (P51787 whole entry, looked up): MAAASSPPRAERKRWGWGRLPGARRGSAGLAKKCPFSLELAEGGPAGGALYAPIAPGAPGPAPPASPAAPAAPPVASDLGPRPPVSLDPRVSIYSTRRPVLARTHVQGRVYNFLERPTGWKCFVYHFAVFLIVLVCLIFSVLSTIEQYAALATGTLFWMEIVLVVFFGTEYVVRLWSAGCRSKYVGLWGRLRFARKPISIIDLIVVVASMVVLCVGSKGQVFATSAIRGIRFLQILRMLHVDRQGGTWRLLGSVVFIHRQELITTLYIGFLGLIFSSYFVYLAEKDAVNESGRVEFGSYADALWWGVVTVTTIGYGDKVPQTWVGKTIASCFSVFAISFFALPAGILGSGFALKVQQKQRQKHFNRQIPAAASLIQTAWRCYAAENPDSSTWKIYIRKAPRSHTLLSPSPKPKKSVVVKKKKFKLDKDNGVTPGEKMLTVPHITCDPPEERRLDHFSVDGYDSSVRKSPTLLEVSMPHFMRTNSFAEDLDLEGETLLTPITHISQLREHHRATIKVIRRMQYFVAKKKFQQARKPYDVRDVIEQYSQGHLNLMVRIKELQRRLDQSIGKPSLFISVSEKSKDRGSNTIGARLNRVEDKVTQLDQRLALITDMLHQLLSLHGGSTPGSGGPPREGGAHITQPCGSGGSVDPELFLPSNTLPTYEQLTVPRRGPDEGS
KCNK9 inh: blocks the human KCNK9 two-pore domain potassium channel; Q9NPC2; HEK293 KCNK9, FluxOR thallium flux fluorescence; stronger effect = lower value; B-score at 10 µM; 1.2% of 310,000 active; AID 488922;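 active = ratio B-score over 3 SD below the library mean, with starting fluorescence within 5 SD of its mean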;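 also: negative B-score means less thallium flux so channel inhibition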
hERG protect: compounds protecting human hERG from proarrhythmic drug block; Q12809; CHO-hERG, FluxOR thallium flux, dofetilide IC70 present; activation (rescue from dofetilide block), less the hit threshold, % at 10 µM; 0.51% of 310,000 active;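 active = activation above the mean of controls blocked by dofetilide plus 5 SD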;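 also: thallium influx through hERG after potassium depolarization seen as dye fluorescence rise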
KCNQ1 pot: human KCNQ1 channel potentiation or activation; P51787; B-score at 10 µM; CHO-K1 KCNQ1, thallium flux FluxOR fluorescence; stronger effect = higher value; 0.35% of 310,000 active;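 active = fluorescence ratio B-score, a plate-corrected score, at least three library SD, with initial intensity B-score within 5 SD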
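Schedule – 37 °C overnight plating, 90-min dark dye load, 20-min compound pretreatment · System – stable KCNQ1 CHO-K1 line · Probe or stimulus – thallium- and potassium-containing depolarizing buffer · Measured by – kinetic FluxOR fluorescence, 10 s baseline plus 110 s post-stimulus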
KCNK3 inh: human KCNK3 channel inhibition, primary screen. O14649. CHO-KCNK3 thallium flux, FluxOR fluorescence; stronger effect = lower value. B-score at 10 µM. 0.84% of 340,000 active;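 active = B-score under library mean minus 4 SD, starting fluorescence ratio at most library mean plus 5 SD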;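 also: more negative B-score means stronger inhibition of thallium flux through KCNK3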
KCNK3 inh conf: confirmation of human KCNK3 two-pore domain potassium channel inhibitors; shares compounds with KCNK3 inh; CHO-KCNK3 thallium flux, FluxOR fluorescence; 0% buffer, 100% carvedilol maximal block; ratio percent of control, % at 10 µM; 99% of 2,400 active;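 active = ratio percent of control, averaged over triplicates, above buffer control mean plus 5 SD, cut at about 64% in these data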;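 also: ratio is the fluorescence rise from min to max over baseline after thallium stimulus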
KCNK3 noninduced: activity in cells without induced KCNK3 expression; non-induced KCNK3 parental cells, FluxOR thallium flux; stronger effect = lower value; shares compounds with KCNK3 inh; 40% of 2,400 active; thallium flux ratio (lower = more inhibition) at 10 µM;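 active = thallium flux ratio, averaged over three wells, more than 5 SD below the buffer control mean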;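 also: host cells are CHO cells without KCNK3 induction; ratio is peak minus trough fluorescence over baseline then normalized to buffer controls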
* hit, by the source's call; i = inactive; · = no result shown.

SMILES	KCNQ1 inh	KCNK9 inh	hERG protect	KCNQ1 pot	KCNK3 inh	KCNK3 inh conf	KCNK3 noninduced
S=C(Nc1ccc(Br)cc1)NC1CCCC1	i	i	-4	i	i	·	·
O=C(C1CCCN(S(=O)(=O)c2cccc3nsnc23)C1)N1CC=C(c2ccccc2)CC1 (centres undefined)	·	·	·	·	-15*	115*	i
CC(C)CN(C(=O)COC(=O)c1ccccc1SCC(=O)N1CCCC1)C1CCS(=O)(=O)C1 (centres undefined)	·	·	·	·	i	·	·
CCOC(=O)C1=C(CSc2nc(CC)c(C)cc2C#N)OC(N)=C(C#N)C1c1ccccc1 (centres undefined)	i	i	-7	i	-9.8*	109*	i
Cc1ccc(NC(=O)/C=C/c2ccco2)cc1S(=O)(=O)N1CCCCCC1	i	i	-6	i	-9.4*	124*	0.12*
CCCN1Cc2cccc(C(=O)NCCc3cccc(C)c3)c2C1=O	i	i	-10	i	-9.7*	110*	0.15*
O=c1c(-c2ccccc2)c(-c2ccccc2)oc2cc(O)cc(O)c12	13*	i	-14	i	-9*	112*	i
N#C/C(=C\c1ccncc1)C(=O)Nc1ccc(C(=O)O)cc1	i	i	-12	i	i	·	·
O=C(Cn1cnc([N+](=O)[O-])n1)c1ccc(O)c(O)c1	i	-8*	-3	i	-9.2*	79*	i
CCCCOC(=O)Nc1cc(C)c(Cl)cc1OC	i	i	1	i	i	·	·
CC(=O)Nc1ccc(-c2nc3cc(Cl)ccc3o2)cc1	i	i	-7	i	i	·	·
CCN1CCCC1CNC(=O)c1cc2cc(F)ccc2[nH]1 (centres undefined)	i	i	-1	i	i	·	·
O=C(Nc1ccc(C2=NCCN2)cc1)c1ccc(Cl)c(C(=O)Nc2ccc(C3=NCCN3)cc2)c1	i	i	-3	i	·	·	·
O=C(NCCSc1c[nH]c2ccccc12)c1ccc(Br)o1	i	-7.9*	-9	i	-11*	98*	i
COc1ccc(CCN2C(=S)N(C)C(=O)C2CC(=O)Nc2ccc(OC)cc2)cc1 (centres undefined)	i	i	-8	i	-9.2*	86*	0.15*
CN(CC(=O)Nc1ccccc1Cl)C(=O)COC(=O)c1nc(Cl)c(Cl)c(Cl)c1Cl	i	i	-23	i	i	·	·
CC(=O)NC(CC(=O)Nc1nc(-c2ccc(N(C)S(C)(=O)=O)cc2)cs1)c1ccccc1 (centres undefined)	i	i	-14	i	-10*	59*	i
CCOc1ccc(C2C(C#N)=C(N)SC(N)=C2C#N)cc1OCC	i	i	-7	i	-12*	108*	0.15*
CN(C)CC[C@@H](c1ccc(Cl)cc1)c1ccccn1	i	i	-8	i	i	·	·
CCCSCCCNC(=O)c1ccc(C)c(NC(=O)C2=C(C)OCCS2)c1	i	i	-6	i	i	·	·
CCc1ccc(NC(=O)CN(c2ccccc2)S(=O)(=O)N(C)C)cc1	i	i	-4	i	-10*	103*	i
O=C(/C=C/c1ccc(N2CCC(c3ccccc3)=N2)cc1)c1ccccc1	i	i	-16	i	·	·	·
COc1ccc(C(C)=O)cc1CSc1nnc(-c2ccncc2)n1C	i	i	-5	i	i	·	·
c1ccc(Oc2cccc(OCCCCSc3ncccn3)c2)cc1	i	i	-11	i	-11*	89*	0.15*
CSc1cccc(NC(=S)N2CCC(N(C)C3CCCC3)CC2)c1	i	i	-10	i	i	·	·
SMILES	KCNQ1 inh	KCNK9 inh	hERG protect	KCNQ1 pot	KCNK3 inh	KCNK3 inh conf	KCNK3 noninduced
CCCOc1cc(C)c(Cl)cc1S(=O)(=O)N(CC)CC	i	i	0	i	-11*	99*	i
O=C1/C(=C/c2cccnc2)Sc2ccccc21	i	i	-6	i	-9.6*	102*	i
O=c1[nH]c(SCc2ccc(F)cc2Cl)nc2ccccc12	i	i	-10	i	i	·	·
FC(F)(F)c1cnc(COc2ccc(Cl)cc2Cl)c(Cl)c1	i	i	-2	i	-9.7*	102*	i
NC(=O)C(=O)N/N=C/c1c2ccccc2cc2ccccc12	i	i	-7	i	i	·	·
CC1CCN(C(CNS(=O)(=O)c2ccccc2)c2ccccc2)CC1 (centres undefined)	·	·	·	·	-13*	61*	i
Cc1nc(Cl)c(C(=O)NC(C)(C)C)c(C)c1Cl	i	i	-8	i	i	·	·
CCN(C(=O)CSc1nc2ccccc2c(=O)n1-c1ccc(C)cc1)C1CCS(=O)(=O)C1 (centres undefined)	i	i	-17	i	i	·	·
CCOC(=O)c1sc2nc(CC(=O)OC)nc(N(C)CCc3ccccn3)c2c1C	i	i	-10	i	-10*	109*	i
CCc1nc(SCC(=O)c2ccccc2)c2ccccc2n1	i	i	-7	i	-9.4*	88*	i
Cc1ccccc1Oc1cc(NC(=O)CCCn2nc(C)c([N+](=O)[O-])c2C)cc([N+](=O)[O-])c1	i	i	-7	i	-9.3*	119*	i
CN(C)CCCNC(=O)/C(=C\C=C\c1ccccc1)NC(=O)c1ccc([N+](=O)[O-])cc1	i	i	-16	i	i	·	·
O=C1Nc2ccccc2C12OCC(COc1ccc(Cl)cc1)O2 (centres undefined)	i	i	-17	i	-10*	108*	i
COc1cc(C(=O)N/N=C/c2ccc(OC(=O)c3cccc(C)c3)c(OC)c2)ccc1O	8*	i	-21	i	-8.7*	82*	i
Cc1ccc(C(=O)NCC(=O)N2CCCCCCC2)cc1C	·	·	·	·	i	·	·
O=C(N/C=C/c1ccco1)Nc1cccc(Cl)c1	6*	i	-13	i	-9.3*	94*	0.14*
CC(C)NC(=O)C(c1ccc(F)cc1)N(C(=O)CCC(=O)Nc1ccccn1)C1CCCC1 (centres undefined)	i	i	-9	i	-13*	89*	i
C#CCN(C(=O)c1ccc(OC)c(OC2CCN(C(C)C)CC2)c1)C1CCCCC1	i	i	-2	i	i	·	·
COc1ccc(C2Nc3ccccc3C(=O)N2c2ccc(C)cc2)cc1Cn1cc([N+](=O)[O-])cn1 (centres undefined)	i	i	-15	i	-8.8*	105*	i

Bioassay records (PubChem BioAssay)
